Source: ChEMBL document CHEMBL4321838, “Drug Design Targeting T-Cell Factor-Driven Epithelial-Mesenchymal Transition as a Therapeutic Strategy for Colorectal Cancer” (J Med Chem, 2019)
Activity calls are given as the source filed them.

How the values were obtained:
[1] = target: T1, DNA topoisomerase 2-alpha (Homo sapiens, UniProt P11388); assay: Inhibition of human topoisomerase 2alpha mediated decatenation at 30 uM using kDNA as susbtrate preincubated for 20 mins followed by substrate and ATP addition and measured after 1 hr by ethidium bromide staining based gel electrophoresis method relative to control
T1 sequence (P11388 whole entry): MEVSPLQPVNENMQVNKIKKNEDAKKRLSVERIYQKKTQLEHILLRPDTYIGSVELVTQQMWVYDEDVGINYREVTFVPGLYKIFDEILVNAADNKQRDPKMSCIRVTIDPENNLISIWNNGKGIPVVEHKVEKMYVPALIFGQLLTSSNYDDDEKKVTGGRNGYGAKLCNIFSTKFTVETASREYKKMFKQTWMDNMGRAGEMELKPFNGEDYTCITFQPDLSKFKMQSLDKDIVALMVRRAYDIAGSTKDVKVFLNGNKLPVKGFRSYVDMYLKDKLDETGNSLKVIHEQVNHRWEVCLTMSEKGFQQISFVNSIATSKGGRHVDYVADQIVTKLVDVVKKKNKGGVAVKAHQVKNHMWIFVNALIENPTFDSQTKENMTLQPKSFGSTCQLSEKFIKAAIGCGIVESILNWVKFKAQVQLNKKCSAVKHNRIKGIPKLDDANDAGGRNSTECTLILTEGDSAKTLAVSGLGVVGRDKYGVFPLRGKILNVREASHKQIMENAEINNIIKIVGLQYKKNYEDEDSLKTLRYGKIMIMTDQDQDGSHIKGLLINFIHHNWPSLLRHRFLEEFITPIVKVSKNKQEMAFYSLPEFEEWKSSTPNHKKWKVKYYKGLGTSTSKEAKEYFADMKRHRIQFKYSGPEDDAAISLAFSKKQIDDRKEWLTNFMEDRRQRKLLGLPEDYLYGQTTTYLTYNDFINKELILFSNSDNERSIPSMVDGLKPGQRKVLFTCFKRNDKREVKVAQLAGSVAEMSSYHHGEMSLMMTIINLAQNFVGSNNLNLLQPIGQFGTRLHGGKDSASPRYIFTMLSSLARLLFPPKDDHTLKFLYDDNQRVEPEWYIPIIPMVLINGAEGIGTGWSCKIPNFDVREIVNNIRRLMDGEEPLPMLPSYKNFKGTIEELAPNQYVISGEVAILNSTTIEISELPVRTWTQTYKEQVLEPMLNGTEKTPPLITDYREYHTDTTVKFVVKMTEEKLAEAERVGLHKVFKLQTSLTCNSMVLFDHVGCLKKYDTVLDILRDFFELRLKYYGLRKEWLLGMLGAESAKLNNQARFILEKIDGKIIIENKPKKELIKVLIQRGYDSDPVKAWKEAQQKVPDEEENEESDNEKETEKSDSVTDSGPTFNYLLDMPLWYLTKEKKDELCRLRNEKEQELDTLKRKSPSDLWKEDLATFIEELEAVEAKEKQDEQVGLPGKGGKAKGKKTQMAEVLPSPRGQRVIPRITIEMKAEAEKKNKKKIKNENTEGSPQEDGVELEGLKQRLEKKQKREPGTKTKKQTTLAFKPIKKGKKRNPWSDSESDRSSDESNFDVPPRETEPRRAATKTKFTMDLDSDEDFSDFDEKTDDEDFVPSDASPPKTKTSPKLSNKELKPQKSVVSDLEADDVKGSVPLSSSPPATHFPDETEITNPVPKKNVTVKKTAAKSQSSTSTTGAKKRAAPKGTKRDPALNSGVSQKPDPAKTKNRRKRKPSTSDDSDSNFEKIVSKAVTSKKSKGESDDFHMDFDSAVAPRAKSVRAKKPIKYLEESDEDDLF
In short: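 Human TOP2A (3 U) preincubated 20 min at 37 °C with compound at 30 μM in 1.2% DMSO. Reaction started with 2 mM ATP and 35 ng kDNA and run 1 h at 37 °C. Products resolved on 0.8% agarose in TBE with 0.2 μg/mL ethidium bromide; decatenated bands compared with vehicle.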

SW-620 [2] = assay: Anticlonogenic activity against human SW620 cells assessed as loss of cancer stem cell stemness by measuring inhibition of colony formation at 10 uM incubated for 24 hrs followed by replating and measured after 7 days by clonogenic assay; type: functional, cell-based
[3] = target: T1, DNA topoisomerase 2-alpha; assay: Inhibition of human topoisomerase 2alpha mediated decatenation using kDNA as susbtrate preincubated for 20 mins followed by substrate and ATP addition and measured after 1 hr by ethidium bromide staining based gel electrophoresis method
In short: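 IC50 from decatenation gels: TOP2A at 4 U per reaction, compound as 2-fold serial dilutions from 58.6 nM to 30 μM, 20 min preincubation. Then 2 mM ATP plus 35 ng kDNA for 1 h at 37 °C. Gels were 0.8% agarose with ethidium bromide, with decatenated and catenated DNA marker lanes.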

[4] = Metabolic stability in CD-1 mouse inactive microsomes incubated for 1 hr by LC-MS/MS analysis; type: ADME, Microsome
[5] = target: T1, DNA topoisomerase 2-alpha; assay: Inhibition of topoisomerase 2alpha in human SW620 organoids transfected with EcadPro-RFP reporter assessed as reversion of epithelial-mesenchymal transition by measuring increase in E-cadherin expression at 10 uM after 72 hrs by Hoechst 33342 staining based mCherryRFP reporter gene assay
In short: (§1)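 SW620 cells stably carrying VimPro-GFP or EcadPro-mCherry (puromycin selected) grown as organoids and dosed 72 h. Stained with 16 μM Hoechst 33342 for 1 h and imaged as 15 z-layers, 26.5 μm apart. Nuclei segmented and GFP- or mCherry-positive cells counted above background thresholds. Percent positive cells normalised to DMSO.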

[6] = target: T1, DNA topoisomerase 2-alpha; assay: Inhibition of topoisomerase 2alpha dependent TCF transcription in human SW620 organoids transduced with TOPflash luminescent reporter at 10 uM after 72 hrs by luciferase based TOPFlash reporter gene assay
[7] = target: T1, DNA topoisomerase 2-alpha; assay: Inhibition of topoisomerase 2alpha in human SW620 organoids transfected with VimPro-GFP reporter assessed as reversion of epithelial-mesenchymal transition by measuring reduction in vimentin expression at 10 uM after 72 hrs by Hoechst 33342 staining based GFP reporter gene assay; in short: as §1
SW-620 [8] = assay: Cytotoxicity against human SW620 organoids assessed as cell death with loss of membrane integrity after 72 hrs by CellTox Green assay; type: functional, cell-based; settings: SW-620, 72 h
In short: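 SW620 tumor organoids exposed 72 h to inhibitor over 0–40 μM together with CellTox Green Express (0.5X). Whole-well mean fluorescence imaged (ex 488, em 500–550 nm). Normalised to lysis buffer as 0% viability and 0.4% DMSO as 100% viability.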

[9] = target: T1, DNA topoisomerase 2-alpha; assay: Inhibition of topoisomerase 2alpha dependent TCF transcription in human SW620 organoids transduced with TOPflash luminescent reporter after 72 hrs by luciferase based TOPFlash reporter gene assay
In short: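 SW620 cells stably carrying pCDH-TOPflash-luc grown as organoids: 5,000 cells per U-bottom well in phenol red-free RPMI with 5% FBS and 2% Matrigel, 72 h. Inhibitor then applied 72 h. One-Glo luciferase and CellTiter-Glo 3D added 1:1. Luciferase signal normalised to viability, then to DMSO controls.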

[10] = Drug metabolism in CD-1 mouse active microsomes assessed as CYP450-mediated oxidative phase 1 metabolite formation by LC-MS/MS analysis
SW-620 [11] = assay: Antiinvasive activity in human SW620 organoids transduced with NucLight-Red virus assessed as inhibition of cell invasion at 10 uM incubated for 72 hrs and measured after 72 hrs by matrigel based fluorescence analysis; type: functional
In short: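 NucLight-Red-labelled SW620 organoids treated 72 h at 10 μM in 0.1% DMSO, then dissociated. 5,000 live cells per well seeded in 50% Matrigel in the upper chamber of a migration plate, 0.5% FBS above and 20% FBS below. Invading cells tracked by bottom-side fluorescence over days, six replicates per condition.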

[12] = Drug metabolism in CD-1 mouse active microsomes assessed as CYP450-mediated oxidative phase 1 metabolite formation measured within 30 mins by LC-MS/MS analysis; type: ADME; settings: 0.5 h
[13] = Drug metabolism in CD-1 mouse active microsomes assessed as metabolite formation at rate of first-order kinetics by LC-MS/MS analysis; type: ADME, Microsome

inhibition [1] [%] | IC50 [9] [nM] | Compound | EC50 (SW-620 [8]) [nM] | other results
100 |  | CC(=O)Nc1ccc2c(-c3cccc(F)c3)ccnc2c1O |  | 
0 |  | CC(=O)Nc1ccc2c(-c3cc4ccccc4s3)ccnc2c1O |  | 
97 | 4700 | CC(C)(C)C(=O)Nc1ccc2c(-c3ccccc3)ccnc2c1O | > 30000 | inhibition (SW-620 [2]): Active; IC50 [3]: 1300 nM; inhibition (SW-620 [11]): Active
97 | 2000 | CC(=O)Nc1ccc(-c2ccnc3c(O)c(NC(C)=O)ccc23)cc1 | > 30000 | inhibition (SW-620 [2]): Active; IC50 [3]: 1900 nM; Drug metabolism [13]: Metabolite_Detected; Stability [4]: Stable; inhibition (SW-620 [11]): Active; Drug metabolism [12]: Metabolite_Notdetected
1 |  | CC(=O)Nc1ccccc1-c1ccnc2c(O)c(NC(C)=O)ccc12 |  | 
0 |  | CC(=O)Nc1ccc2c(-c3cccc(O)c3)ccnc2c1O |  | 
100 | 5000 | CC(=O)Nc1ccc2c(-c3cccs3)ccnc2c1O | > 30000 | 
86 | 1700 | CC(=O)Nc1ccc2c(-c3ccoc3)ccnc2c1O | > 30000 | inhibition (SW-620 [2]): Active; inhibition (SW-620 [11]): Active

Continued, compound first:

Compound | inhibition [1] [%] | IC50 [9] [nM] | EC50 (SW-620 [8]) [nM] | other results
O=C(CN1CCOCC1)Nc1ccc2c(-c3cc(F)ccc3O)ccnc2c1O | 4 |  |  | 
COc1cc(NC(C)=O)c(O)c2nccc(-c3ccccc3NC(=O)c3ccccc3)c12 | 100 | 2400 | > 30000 | inhibition (SW-620 [2]): Active; IC50 [3]: 1200 nM; Stability [4]: Stable; inhibition [5]: Active; inhibition [6]: Active; inhibition [7]: Active; Drug metabolism [10]: Metabolite_Notdetected; inhibition (SW-620 [11]): Active; Drug metabolism [12]: Metabolite_Detected
CC(=O)Nc1ccccc1-c1ccnc2c(O)c(NC(=O)CCN3CCOCC3)ccc12 | 1 |  |  | 
CC(C)(C)C(=O)Nc1ccc2c(-c3cc(F)ccc3O)ccnc2c1O | 0 |  |  | 
CC(=O)Nc1ccc2c(-c3cc(C(F)(F)F)ccc3O)ccnc2c1O | 100 |  |  | 
COc1c(NC(C)=O)cc(OC)c2c(-c3ccccc3NC(=O)c3ccccc3)ccnc12 | 0 |  |  | 
